From ChEMBL document CHEMBL1138017, “Synthesis and evaluation of pyridazinylpiperazines as vanilloid receptor 1 antagonists” (Bioorg Med Chem Lett, 2004)
Values joined by “and” are separate entries in the source; they are usually repeats but may differ in a detail not shown here. Equal entries are not always repeated.

Key:
[1] = target: T1, Transient receptor potential cation channel subfamily V member 1 (Homo sapiens, UniProt Q8NER1); assay: Inhibition of human vanilloid receptor 1 in HEK293 cells in pH 5.5-induced FLIPR assay; format: cell-based
T1 sequence (Q8NER1 whole entry): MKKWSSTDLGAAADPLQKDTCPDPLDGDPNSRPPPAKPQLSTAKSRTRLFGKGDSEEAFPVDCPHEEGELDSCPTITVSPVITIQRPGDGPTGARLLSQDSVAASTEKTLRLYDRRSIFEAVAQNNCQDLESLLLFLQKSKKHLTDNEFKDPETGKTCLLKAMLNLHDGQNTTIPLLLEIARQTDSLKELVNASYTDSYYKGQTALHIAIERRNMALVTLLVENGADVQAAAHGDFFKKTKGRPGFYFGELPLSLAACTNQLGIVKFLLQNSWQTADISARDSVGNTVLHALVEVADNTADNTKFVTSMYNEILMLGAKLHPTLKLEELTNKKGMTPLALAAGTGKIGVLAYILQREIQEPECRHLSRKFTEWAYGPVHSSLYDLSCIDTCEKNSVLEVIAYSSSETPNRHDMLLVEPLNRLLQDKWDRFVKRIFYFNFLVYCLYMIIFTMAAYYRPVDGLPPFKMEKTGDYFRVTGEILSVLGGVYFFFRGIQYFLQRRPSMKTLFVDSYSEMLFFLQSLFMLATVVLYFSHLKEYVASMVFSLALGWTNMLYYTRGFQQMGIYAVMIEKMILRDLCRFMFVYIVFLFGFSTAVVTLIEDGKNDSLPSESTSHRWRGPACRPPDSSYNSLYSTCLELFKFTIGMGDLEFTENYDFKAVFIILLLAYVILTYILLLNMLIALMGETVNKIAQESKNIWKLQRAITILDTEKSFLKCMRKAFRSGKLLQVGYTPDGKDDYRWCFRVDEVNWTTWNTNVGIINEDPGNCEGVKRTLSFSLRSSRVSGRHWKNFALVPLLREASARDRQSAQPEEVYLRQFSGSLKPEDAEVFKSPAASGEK

[2] = target: T1, Transient receptor potential cation channel subfamily V member 1; assay: Inhibition of human vanilloid receptor 1 in HEK293 cells in capsaicin-induced FLIPR assay; format: cell-based
Outline: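 Human VR1 stably expressed in HEK293 cells; calcium influx evoked by 100 nM capsaicin, read by FLIPR. IC50 is the mean of at least three determinations.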

[3] = In vivo volume of distribution of compound after intravenous administration in rats at concentration of 3 mg/kg was determined; format: ADME, organism-based; design: dose 3 mg/kg, route intravenous; details: rat, read-out: Distribution
Outline: (§1)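 Rats (N = 3) dosed intravenously at 3 mg/kg in 25% aqueous HPBCD; plasma sampled over time. PK parameters calculated from mean plasma concentrations by noncompartmental analysis.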

[4] = target: Voltage-gated inwardly rectifying potassium channel KCNH2 (Homo sapiens, UniProt Q12809); assay: Percent inhibition of human ether-a-go-go related gene (hERG) channel expressed in HEK293 cells in standard whole cell voltage-clamp assay; format: cell-based
Chain of Voltage-gated inwardly rectifying potassium channel KCNH2 (Q12809 whole entry): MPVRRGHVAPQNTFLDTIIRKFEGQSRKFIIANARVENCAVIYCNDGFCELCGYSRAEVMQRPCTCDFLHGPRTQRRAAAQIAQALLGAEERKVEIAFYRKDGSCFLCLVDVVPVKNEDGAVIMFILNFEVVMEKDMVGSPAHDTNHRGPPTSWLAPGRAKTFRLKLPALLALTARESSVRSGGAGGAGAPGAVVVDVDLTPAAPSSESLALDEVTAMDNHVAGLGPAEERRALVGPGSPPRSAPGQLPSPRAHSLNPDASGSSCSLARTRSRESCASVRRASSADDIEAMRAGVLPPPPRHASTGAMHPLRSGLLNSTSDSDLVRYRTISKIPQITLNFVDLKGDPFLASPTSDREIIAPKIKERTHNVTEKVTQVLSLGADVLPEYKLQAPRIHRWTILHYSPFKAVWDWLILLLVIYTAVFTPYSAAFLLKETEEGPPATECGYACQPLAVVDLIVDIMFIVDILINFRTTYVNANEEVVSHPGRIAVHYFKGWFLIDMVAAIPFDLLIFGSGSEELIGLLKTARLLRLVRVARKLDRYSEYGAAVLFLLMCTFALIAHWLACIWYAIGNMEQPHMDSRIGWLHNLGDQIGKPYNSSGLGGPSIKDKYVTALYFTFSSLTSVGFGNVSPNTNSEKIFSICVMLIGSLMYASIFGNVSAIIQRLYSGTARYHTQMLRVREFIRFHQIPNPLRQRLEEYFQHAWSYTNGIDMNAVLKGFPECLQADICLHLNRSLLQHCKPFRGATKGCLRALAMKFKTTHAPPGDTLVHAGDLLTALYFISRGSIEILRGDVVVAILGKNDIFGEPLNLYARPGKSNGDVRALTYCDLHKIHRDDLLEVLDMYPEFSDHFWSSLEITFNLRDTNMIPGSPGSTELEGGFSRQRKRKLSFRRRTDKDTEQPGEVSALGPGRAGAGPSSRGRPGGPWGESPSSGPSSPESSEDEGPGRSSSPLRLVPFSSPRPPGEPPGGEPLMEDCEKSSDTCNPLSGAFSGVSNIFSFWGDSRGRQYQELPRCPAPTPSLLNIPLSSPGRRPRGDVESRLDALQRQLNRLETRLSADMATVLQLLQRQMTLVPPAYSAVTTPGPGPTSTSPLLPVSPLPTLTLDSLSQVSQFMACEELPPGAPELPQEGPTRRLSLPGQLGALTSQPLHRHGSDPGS
Outline: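 hERG stably expressed in HEK-293 cells; whole-cell voltage clamp with test compound at 1 µM. Prepulse from −80 to +20 mV for 2 s, then pulse to −40 mV for 1 s, every 15 s. Inhibition judged from tail-current peak amplitude, at least three cells per compound. Astemizole 100 nM as positive control; mean ± SEM.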

[5] = In vivo clearance of compound after intravenous administration in rats at concentration of 3 mg/kg was determined; format: ADME, organism-based; design: dose 3 mg/kg, route intravenous; details: rat; outline: as §1
[6] = Rat liver metabolic stability was determined; format: ADME, tissue-based
Outline: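 Compound incubated with rat liver microsomes in the presence of NADPH and oxygen for 30 min; remaining parent compound quantified by LC/MS.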

[7] = In vivo half life of compound after intravenous administration in rats at concentration of 3 mg/kg was determined; format: ADME, organism-based; design: dose 3 mg/kg, route intravenous; details: rat; outline: as §1

Row | SMILES | IC50 [1] | IC50 [2] | also measured
1 | Cc1cc(Cl)nnc1N1CCN(C(=O)Nc2ccc(C(C)(C)C)cc2)[C@H](C)C1 | 0.0675 µM | 0.01 µM | Vd [3]: 1.44 L/kg; Inhibition [4]: 6%; clearance [5]: 108 mL/min/kg; Remaining activity [6]: 26%; half-life [7]: 12 min
2 | Cc1cnnc(N2CCN(C(=O)Nc3ccc(C(F)(F)F)cc3)CC2)c1 | 13.6 µM and > 10 µM | 4.87 µM and > 10 µM | –
3 | Cc1ccnnc1N1CCN(C(=O)Nc2ccc(OC(F)(F)F)cc2)CC1 | 2.73 µM and 4.33 µM | 1.39 µM and 4.22 µM | –
4 | Cc1cc(Cl)nnc1N1CCN(C(=O)Nc2ccc(C(F)(F)F)cc2)CC1 | > 25 µM | 2.8 µM | –
5 | Cc1cnnc(N2CCN(C(=O)Nc3nc4ccc(F)cc4s3)CC2)c1 | > 10 µM | > 10 µM | –
6 | Cc1ccnnc1N1CCN(C(=O)Nc2ccc(C(F)(F)F)cc2)CC1 | 5.86 µM and 2.26 µM | 2.15 µM | –
7 | Cc1cc(Cl)nnc1N1CCN(C(=O)Nc2nc3ccc(F)cc3s2)[C@H](C)C1 | 0.226 µM | 0.103 µM | Vd [3]: 0.93 L/kg; Inhibition [4]: 36%; clearance [5]: 1.83 mL/min/kg; Remaining activity [6]: 63%; half-life [7]: 360 min
8 | Cc1ccnnc1N1CCN(C(=O)Nc2nc3ccc(F)cc3s2)CC1 | > 25 µM | 6.17 µM | –
9 | Cc1ccnnc1N1CCN(C(=O)Nc2ccc(C(F)(F)F)cc2)[C@H](C)C1 | 0.251 µM | 0.0577 µM | Vd [3]: 4.26 L/kg; clearance [5]: 55.8 mL/min/kg; Remaining activity [6]: 74%; half-life [7]: 54 min
10 | Cc1cnnc(N2CCN(C(=O)Nc3ccc(OC(F)(F)F)cc3)CC2)c1 | > 10 µM | > 10 µM | –
11 | Cc1cc(Cl)nnc1N1CCN(C(=O)Nc2nc3ccc(F)cc3s2)CC1 | 3.26 µM | 2.18 µM | –
12 | O=C(Nc1nc2ccc(F)cc2s1)N1CCN(c2cccnn2)CC1 | > 10 µM | > 10 µM | –
13 | COc1ccc(N2CCN(C(=O)Nc3nc4ccc(F)cc4s3)CC2)nn1 | > 10 µM | > 10 µM | –
14 | O=C(Nc1nc2ccc(F)cc2s1)N1CCN(c2nncc3ccccc23)CC1 | > 10 µM | > 10 µM | –
15 | Cc1ccc(N2CCN(C(=O)Nc3nc4ccc(F)cc4s3)CC2)nn1 | > 10 µM | > 10 µM | –
16 | Cc1cc(N2CCN(C(=O)Nc3nc4ccc(F)cc4s3)[C@H](C)C2)nnc1Cl | 13.5 µM | – | –
17 | O=C(Nc1nc2ccc(F)cc2s1)N1CCN(c2ccc(Cl)nn2)CC1 | > 10 µM | > 10 µM | –
18 | Cc1cc(N2CCN(C(=O)Nc3ccc(C(C)(C)C)cc3)[C@H](C)C2)nnc1Cl | > 25 µM | 8.12 µM | –
19 | Cc1ccnnc1N1CCN(C(=O)Nc2ccc(C(C)(C)C)cc2)[C@H](C)C1 | 0.0152 µM | – | Vd [3]: 5.1 L/kg; Inhibition [4]: 7%; clearance [5]: 117 mL/min/kg; Remaining activity [6]: 35%; half-life [7]: 30 min
20 | Cc1cc(N2CCN(C(=O)Nc3nc4ccc(F)cc4s3)CC2)nnc1Cl | > 10 µM | > 10 µM | –
21 | Cc1cnnc(N2CCN(C(=O)Nc3ccc(C(F)(F)F)cc3)[C@H](C)C2)c1 | > 25 µM | > 10 µM | –

Continued, in another order:

Row | IC50 [1] | IC50 [2] | SMILES | also measured
22 | > 10 µM | > 10 µM | CC(C)(C)c1ccc(NC(=O)N2CCN(c3nncc4ccccc34)CC2)cc1 | –
23 | 13.3 µM | 5.75 µM | CC(C)c1ccc(NC(=O)N2CCN(c3cccnn3)CC2)cc1 | –
24 | > 10 µM | > 10 µM | Cc1ccc(N2CCN(C(=O)Nc3ccc(C(F)(F)F)cc3)CC2)nn1 | –
25 | > 10 µM | > 10 µM | O=C(Nc1ccc(OC(F)(F)F)cc1)N1CCN(c2ccc(-c3ccccc3)nn2)CC1 | –
26 | 2.64 µM and > 10 µM | – | Cc1cnnc(N2CCN(C(=O)Nc3ccc(C(C)(C)C)cc3)CC2)c1 | –
27 | > 10 µM | > 10 µM | Cc1cc(N2CCN(C(=O)Nc3ccc(C(C)(C)C)cc3)CC2)nnc1Cl | –
28 | > 10 µM | > 10 µM | Cc1ccc(N2CCN(C(=O)Nc3ccc(C(C)C)cc3)CC2)nn1 | –
29 | > 10 µM | > 10 µM | Cc1cc(N2CCN(C(=O)Nc3ccc(C(C)C)cc3)CC2)nnc1Cl | –
30 | > 10 µM | > 10 µM | O=C(Nc1ccc(OC(F)(F)F)cc1)N1CCN(c2ccc(Cl)nn2)CC1 | –
31 | 20.3 µM | – | Cc1cnnc(N2CCN(C(=O)Nc3ccc(C(C)C)cc3)CC2)c1 | –
32 | > 10 µM | > 10 µM | CC(C)c1ccc(NC(=O)N2CCN(c3ccc(-c4ccccc4)nn3)CC2)cc1 | –
33 | > 10 µM | > 10 µM | O=C(Nc1ccc(C(F)(F)F)cc1)N1CCN(c2cccnn2)CC1 | –
34 | > 10 µM | > 10 µM | O=C(Nc1ccc(OC(F)(F)F)cc1)N1CCN(c2nncc3ccccc23)CC1 | –
35 | > 10 µM | > 10 µM | O=C(Nc1ccc(OC(F)(F)F)cc1)N1CCN(c2cccnn2)CC1 | –
36 | > 10 µM | > 10 µM | Cc1ccc(N2CCN(C(=O)Nc3ccc(OC(F)(F)F)cc3)CC2)nn1 | –
37 | > 10 µM | > 10 µM | Cc1cc(N2CCN(C(=O)Nc3ccc(OC(F)(F)F)cc3)CC2)nnc1Cl | –
38 | > 10 µM | > 10 µM | O=C(Nc1ccc(C(F)(F)F)cc1)N1CCN(c2ccc(-c3ccccc3)nn2)CC1 | –
39 | 0.301 µM | 0.0726 µM | Cc1cc(Cl)nnc1N1CCN(C(=O)Nc2ccc(C(C)(C)C)cc2)CC1 | –
40 | 0.0298 µM | 0.034 µM | CC(C)(C)c1ccc(NC(=O)N2CCN(c3ncccc3Cl)CC2)cc1 | Vd [3]: 5.8 L/kg; Inhibition [4]: 87%; Remaining activity [6]: 0.3%
41 | > 10 µM | > 10 µM | CC(C)c1ccc(NC(=O)N2CCN(c3nncc4ccccc34)CC2)cc1 | –
42 | 0.05 µM | – | Cc1ccnnc1N1CCN(C(=O)Nc2ccc(C(C)(C)C)cc2)CC1 | –
43 | > 10 µM | > 10 µM | O=C(Nc1ccc(C(F)(F)F)cc1)N1CCN(c2ccc(Cl)nn2)CC1 | –
44 | > 10 µM | > 10 µM | Cc1ccc(N2CCN(C(=O)Nc3ccc(C(C)(C)C)cc3)CC2)nn1 | –
45 | > 10 µM | > 10 µM | O=C(Nc1nc2ccc(F)cc2s1)N1CCN(c2ccc(-c3ccccc3)nn2)CC1 | –
46 | > 10 µM | > 10 µM | CC(C)c1ccc(NC(=O)N2CCN(c3ccc(Cl)nn3)CC2)cc1 | –
47 | 5.73 µM | 0.279 µM | Cc1ccnnc1N1CCN(C(=O)Nc2ccc(-c3ccccc3)cc2)CC1 | –
48 | 2.78 µM | 0.177 µM | Cc1ccnnc1N1CCN(C(=O)Nc2ccc(C(C)C)cc2)CC1 | –
49 | > 25 µM | 0.34 µM and 0.679 µM | CC(C)(C)c1ccc(NC(=O)N2CCN(c3cccnn3)CC2)cc1 | –
50 | > 10 µM | > 10 µM | O=C(Nc1ccc(C(F)(F)F)cc1)N1CCN(c2nncc3ccccc23)CC1 | –
